NPY-Y2 antag = NPY-Y2 receptor antagonists, primary screen, cell-based. 140,000 compounds, 0.99% hits. NPY-Y2 expressing cells, antagonist mode. AID 793, 2007. Neuropeptide Y receptor type 2 (Homo sapiens), P49146. inhibition, % at 2.7 µM; in the data active = inhibition above about 17%
Target sequence (P49146 whole entry, looked up): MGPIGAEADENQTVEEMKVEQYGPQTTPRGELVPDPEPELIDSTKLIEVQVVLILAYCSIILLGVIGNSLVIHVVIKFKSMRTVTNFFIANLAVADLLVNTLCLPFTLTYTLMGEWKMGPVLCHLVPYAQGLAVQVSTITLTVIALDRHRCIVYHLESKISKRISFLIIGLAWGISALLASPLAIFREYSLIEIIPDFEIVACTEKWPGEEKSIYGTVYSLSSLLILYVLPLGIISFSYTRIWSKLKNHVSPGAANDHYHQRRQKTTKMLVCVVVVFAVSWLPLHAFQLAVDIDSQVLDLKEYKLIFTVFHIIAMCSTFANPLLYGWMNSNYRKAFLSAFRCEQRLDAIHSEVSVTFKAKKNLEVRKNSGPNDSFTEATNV
NPY Y1 blocker = NPY-Y1 receptor antagonists, primary screen, cell-based. Neuropeptide Y receptor type 1 (Homo sapiens), P25929. HEK293-CNG Y1 cells, membrane potential fluorescence; NPY at EC95, then isoproterenol. inhibition, % at 3.6 µM. 200,000 compounds, 1% hits. AID 1040, 2008;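 active = inhibition above the campaign mean inhibition of all tested compounds plus 3 SD, cut at about 20% in these data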
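Material: Y1- and CNG-channel-expressing HEK293 cells / Probe or stimulus: NPY 25 nM then isoproterenol 1 µM plus Ro 20-1724 25 µM / Doses: 3.6 µM single dose, DMSO 0.4% / Schedule: compound incubation 1 h at room temperature, readout 45 min post-stimulation / Signal: membrane potential fluorescence / Benchmarks: isoproterenol-only wells as full block versus NPY-plus-isoproterenol wells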
NPY-Y1 PAM-ag = NPY-Y1 receptor potentiators or agonists, primary screen, cell-based; NPY-Y1 expressing cells, potentiator/agonist activation; activation, % at 3.6 µM; AID 1304, 2008; 220,000 compounds, 0.37% hits; Neuropeptide Y receptor type 1 (Homo sapiens), P25929; in the data active = activation above about 33%, passing the limit was not always enough;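 also: cells stimulated with NPY at EC10 then isoproterenol at EC100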
NPY-Y2 PAM-ag = NPY-Y2 potentiators or agonists, primary screen, cell-based; Neuropeptide Y receptor type 2 (Homo sapiens), P49146; cells expressing NPY-Y2, potentiator/agonist read-out; activation, % at 3.6 µM; 220,000 compounds, 0.45% hits; in the data active = activation above about 27%;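 also: cells stimulated with NPY near EC25 plus isoproterenol at EC100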
NPY1 antag ctr = NPY-Y1 receptor antagonists, selectivity check, counter-screen for NPY-Y2 antagonist project, cell-based. shares compounds with NPY-Y2 antag. cell-based NPY-Y1 antagonism counterscreen. inhibition, % at 3.6 µM. 710 compounds, 19% hits. AID 1256, 2008; in the data active = inhibition above about 20%;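 also: cells challenged with NPY then isoproterenol with cAMP sensed through a CNG channel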
NPY2 antag conf = NPY-Y2 receptor antagonists, retest of hits, confirmation, HEK293-CNG cells, membrane potential fluorescence, triplicate | 710 compounds, 32% hits | inhibition, % at 2.8 µM | shares compounds with NPY-Y2 antag | HEK293 NPY-Y2 CNG channel | AID 1257, 2008;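 active = mean inhibition of triplicate wells above the hit cutoff set in the primary screen, cut at about 17% in these data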
Of the large screens only hits and unclear results are named; the others gave an inactive call (follow-up assays come after a bar, where shown). Sampled rows, rich in hits. Any-hit rate of the full collection: about 1.9%.

CCOC(=O)N1CCN(C(=O)c2cnn3c(C(F)F)cc(-c4ccc(C)cc4)nc23)CC1	NPY-Y2 antag 17.2 | NPY1 antag ctr inactive | NPY2 antag conf inactive
CCOc1ccc(Oc2c(/C=N/NC(C)=O)c(C)nn2-c2ccccc2)cc1	NPY-Y2 antag 32 | NPY1 antag ctr inactive | NPY2 antag conf 31
Cc1ccc(NC(=O)c2c(C(F)(F)F)nn(C)c2SCc2ccc(Cl)cc2)cc1C	NPY-Y2 antag 17 | NPY1 antag ctr inactive | NPY2 antag conf inactive
O=C(NC1CCCCC1)C(c1ccccc1)N(Cc1ccc2c(c1)OCO2)C(=O)c1cnsn1 (centres undefined)	NPY-Y2 antag 26 | NPY1 antag ctr inactive | NPY2 antag conf inactive
Cc1ccc(/C(O)=C2\C(=O)C(=O)N(CC(C)O)C2c2ccccn2)cc1 (centres undefined)	none (no result: NPY-Y2 antag)
O=C(COC(=O)C1CCN(C(=O)c2ccc(Cl)cc2)CC1)NC1CCS(=O)(=O)C1 (centres undefined)	none (no result: NPY-Y2 antag)
OC(CNCc1ccc2c(c1)OCO2)COc1ccc(F)cc1 (centres undefined)	none (no result: NPY-Y2 antag, NPY Y1 blocker)
CC1CCCC(NC(=S)Nc2cccc(S(=O)(=O)N(C)C)c2)C1C (centres undefined)	none (no result: NPY-Y2 antag)
COc1ccc(CN2C(=O)c3ccccc3C2C(=O)NC2CCCC2)c(OC)c1 (centres undefined)	none
CC(C)(C)OC(=O)N1CCCN(C(=O)Nc2ccc(C(F)(F)F)cc2)CC1	none (no result: NPY-Y2 antag, NPY Y1 blocker)
O=[N+]([O-])c1ccc(-c2csc3[n+]2CCS3)cc1	NPY-Y2 antag 23 | NPY1 antag ctr inactive | NPY2 antag conf inactive
Cc1cccc(COCC(CC(C)C)N2CCN(C(=O)c3ccc(C(C)(C)C)cc3)CCC2=O)c1 (centres undefined)	NPY-Y2 antag 19 | NPY1 antag ctr inactive | NPY2 antag conf inactive
Cc1oc(C(C)(C)C)cc1C(N)=O	none (no result: NPY-Y2 antag, NPY Y1 blocker)
CC(C)(C)C(=O)Nc1ccc(-c2cc3cc(Cl)ccc3o2)cc1	none (no result: NPY-Y2 antag, NPY Y1 blocker)
CC(=O)C1C(c2ccc(F)cc2)c2c(noc2C)CC1(C)O (centres undefined)	none (no result: NPY-Y2 antag, NPY Y1 blocker)
CN(C1CCCCC1)S(=O)(=O)c1ccc(S(=O)(=O)N(CC(=O)Nc2ccccc2)C2CC2)cc1	none (no result: NPY-Y2 antag, NPY Y1 blocker)
O=C(CCC1CCCN(C2C3CC4CC(C3)CC2C4)C1)NCc1ccc(F)c(F)c1 (centres undefined)	none (no result: NPY-Y2 antag)
CCOC(=O)N1CCC(NC(=O)CSCc2nc(-c3cccc(OC)c3)oc2C)CC1	NPY-Y2 antag 24 | NPY1 antag ctr inactive | NPY2 antag conf inactive
COc1ccc(Nc2nc(N)nc(CSC(=S)N3CCCCC3C)n2)cc1 (centres undefined)	none (no result: NPY-Y2 antag, NPY Y1 blocker)
CCc1ccc(C(=O)COC(=O)c2cccnc2Cl)cc1	none (no result: NPY-Y2 antag)
Fc1ccc(C(c2nnnn2Cc2cccs2)N2CCN(c3ccccc3)CC2)cc1 (centres undefined)	NPY-Y2 antag 19.3 | NPY1 antag ctr inactive | NPY2 antag conf inactive
CC1CCN(c2ccccc2NC(=S)NC(=O)c2cccs2)CC1	NPY-Y2 antag 21.0 | NPY1 antag ctr 20.1 | NPY2 antag conf inactive
CCOC(=O)N1CCN(C(=O)CSCC(=O)Nc2nc(-c3ccc(OC)cc3)cs2)CC1	none
CSc1ccc(NC(=O)Nc2ccc(C(=O)NCC(=O)O)cc2)cc1	none (no result: NPY-Y2 antag, NPY Y1 blocker)
CCn1nc(NC(=O)Cc2ccc(OC)cc2)c2cc3cc(C)ccc3nc21	none (no result: NPY-Y2 antag, NPY Y1 blocker)
Cc1cccc(NC(=S)N(CCN(C)C)Cc2cc3cc(C)cc(C)c3[nH]c2=O)c1	NPY-Y2 antag 19 | NPY1 antag ctr inactive | NPY2 antag conf 27
COc1ccc2cc3cc(C(=O)Nc4ccccc4N4CCN(C)CC4)oc3nc2c1	NPY-Y2 antag 18 | NPY1 antag ctr inactive | NPY2 antag conf inactive
O=C(c1cc(-c2cccs2)on1)N1CCc2ccccc2C1	NPY-Y2 antag 29 | NPY1 antag ctr inactive | NPY2 antag conf inactive
COc1ccc(CN2CCN(c3ncccn3)CC2)c(OC)c1	NPY-Y2 antag 18.3 | NPY1 antag ctr inactive | NPY2 antag conf inactive
CN(C)c1ccc(P(=O)(OCc2ccccc2)C(O)c2ccccc2)cc1 (centres undefined)	none (no result: NPY-Y2 antag, NPY Y1 blocker)
COc1ccc(-n2nc(C(=O)Nc3ccc4c(c3)OCO4)c3ccccc3c2=O)cc1	NPY-Y2 antag 23 | NPY1 antag ctr inactive | NPY2 antag conf 21
CCc1cccc(CC)c1NC(=O)Cn1c(-c2ccccc2Cl)nc2ccccc21	NPY-Y2 antag 24 | NPY1 antag ctr inactive | NPY2 antag conf inactive
Cc1ccc(NC(=O)NCc2ccc3c(c2)OCO3)cc1C	none (no result: NPY-Y2 antag)
CC1CCc2nc3ccccc3c(C(=O)OCC(=O)NC3CCS(=O)(=O)C3)c2C1 (centres undefined)	none (no result: NPY-Y2 antag)
Cc1cc(C(=O)Cn2nnc(-c3ccc(Cl)cc3)n2)c(C)n1CC1CCCO1 (centres undefined)	NPY-Y2 antag 20 | NPY1 antag ctr inactive | NPY2 antag conf inactive
Cc1ccc(C(=O)/C=C\C(=O)c2ccc(C)cc2)cc1	NPY-Y2 antag 20 | NPY1 antag ctr 45 | NPY2 antag conf 111
c1ccc2c(c1)oc1c(Nc3ccc4c(c3)OCO4)ncnc12	none
COc1cc(-c2cc(C(=O)Nc3c(Cl)cc(Cl)cc3Cl)c3ccccc3n2)cc(OC)c1OC	NPY-Y2 antag 40.1 | NPY1 antag ctr 48.8 | NPY2 antag conf 73.5
Cc1cc(/C=N/n2cnnc2)c(C)n1-c1ccc(OCc2ccc(Cl)cc2Cl)cc1	NPY-Y2 antag 22 | NPY1 antag ctr 21 | NPY2 antag conf 24
O=C(CSc1cccc2cccc(Cl)c12)OCC(=O)N1CCN(C(=O)c2ccco2)CC1	NPY-Y2 antag 18.8 | NPY1 antag ctr inactive | NPY2 antag conf inactive
CCOc1ccc(Cc2c(Cl)nc(SC)nc2N(C)C)cc1	NPY-Y2 antag 49.9 | NPY1 antag ctr 62.8 | NPY2 antag conf 50.4
COc1ccc(-c2cc(C(=O)Nc3c(Cl)cc(Cl)cc3Cl)c3ccccc3n2)cc1OC	NPY-Y2 antag 79 | NPY1 antag ctr 152 | NPY2 antag conf 195
Fc1ccc(-c2csc3ncnc(N4CCc5ccccc5C4)c23)cc1	none
O=C(O)CCc1ccc(-c2ccccc2)n1Cc1ccco1	none
Cc1nc(C)n(CC(=O)N2CCCC(C(=O)c3cccc4ccccc34)C2)n1 (centres undefined)	none (no result: NPY-Y2 antag)
COC(=O)[C@@]1(Cc2ccc(F)cc2)[C@H]2c3cc(C(=O)N(C)C)n(Cc4ccc(OC)c(OC)c4)c3C[C@H]2CN1C(=O)c1ccccc1	none
N=c1c2c(-c3ccccc3)c(-c3ccccc3)n(Cc3ccco3)c2ncn1CCCO	none (no result: NPY-Y2 antag, NPY Y1 blocker)
CCC1Oc2ccc(C)cc2N(CC(=O)NCCC2=CCCCC2)C1=O (centres undefined)	NPY-Y2 antag 19.1 | NPY1 antag ctr inactive | NPY2 antag conf inactive
Cc1ccc(C(=O)NC(=O)CSc2ncccc2C(=O)O)cc1	none (no result: NPY-Y2 antag)
Cc1nc(-n2nnc3ccccc32)c2c3c(sc2n1)CCCC3	NPY-Y2 antag 22 | NPY1 antag ctr inactive | NPY2 antag conf inactive
Cc1nnsc1-c1c(C(=O)N2CCOCC2)c(C)nn1-c1ccc(Cl)cc1	none (no result: NPY-Y2 antag, NPY Y1 blocker)
